Screens deposited in PubChem BioAssay by several laboratories.
HNF4A DNA FP: change in binding of human HNF4A to DNA, primary screen, biochemical, fluorescence polarization, FITC-DNA | AID 1224865, 2016 | hit rate 0.3% among 360,000 | 1 h | Hepatocyte nuclear factor 4-alpha (Homo sapiens), P41235 | activity change, % at 10 µM; in the data active = activity change above about 30%, passing the limit was not always enough
Target sequence (P41235 whole entry, looked up): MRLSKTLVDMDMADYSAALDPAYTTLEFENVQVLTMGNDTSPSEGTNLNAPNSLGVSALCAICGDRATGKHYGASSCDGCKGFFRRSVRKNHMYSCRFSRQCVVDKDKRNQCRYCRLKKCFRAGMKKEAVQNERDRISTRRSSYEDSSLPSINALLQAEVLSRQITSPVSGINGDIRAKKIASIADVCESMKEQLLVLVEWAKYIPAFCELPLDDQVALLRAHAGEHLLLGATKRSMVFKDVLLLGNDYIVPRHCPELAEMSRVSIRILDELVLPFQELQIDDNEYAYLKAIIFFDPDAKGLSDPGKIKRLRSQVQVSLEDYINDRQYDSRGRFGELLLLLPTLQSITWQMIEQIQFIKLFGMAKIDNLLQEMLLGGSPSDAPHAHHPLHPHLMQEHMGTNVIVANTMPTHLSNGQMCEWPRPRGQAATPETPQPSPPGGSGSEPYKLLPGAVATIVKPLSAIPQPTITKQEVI
IDE cell inh: human IDE inhibitors in live cells, primary screen, fluorescence polarization, HEK cells, FAbetaB substrate; Insulin-degrading enzyme (Homo sapiens), P14735; hit rate 0.41% among 320,000; FAbetaB cleavage; inhibition, % at 5.59 µM;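 active = percent inhibition above the average of all tested compounds plus 3 SD, set per screening campaign, cut at about 16% in these data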;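 also: IDE supplied by intact live HEK cells; FP after avidin binding of uncleaved biotin substrate so inhibition keeps polarization high; 0% = DMSO wells and 100% = 60 µM reference IDE inhibitor Ii1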
TPT1 inhibitor: Candida albicans TPT1 enzyme inhibitors, primary screen, biochemical, fluorescence polarization. recombinant caTPT1, FP RNA substrate dephosphorylation. tRNA 2'-phosphotransferase TPT1 (Candida albicans SC5314). hit rate 0.81% among 300,000. AID 1962, 2009. inhibition, % at 5 µM;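 active = inhibition above the mean of all tested compounds plus 3 SD, set per screening campaign, cut at about 24% in these data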;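 also: plate controls were DMSO alone for no effect and ferristatin control at 100 nM for full effect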
IDE cell activ: human IDE activators in live cells, primary screen, fluorescence polarization, HEK cells, FAbeta-B substrate; Insulin-degrading enzyme (Homo sapiens), P14735; FAbeta-B cleavage; 0% vehicle, 100% cell-free pure enzyme wells; activation, % at 5.96 µM; hit rate 0.073% among 340,000;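 active = activation above the mean of all tested compounds plus 3 SD, set per screening campaign, cut at about 17% in these data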
CSN inh: inhibitors of CSN-mediated cullin deneddylation, primary screen, biochemical, fluorescence polarization, uHTS | hit rate 0.38% among 360,000 | Purified CSN, SCF-Nedd8-OG deneddylation | COP9 signalosome complex subunit 5 (Homo sapiens), Q92905 | inhibition, % at 12.5 µM;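 active = pattern-corrected inhibition above about 35%, with an unprinted fluorescence ratio check between 0.5 and 1.5, limit read from the data, passing the limit was not always enough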;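 also: 0% = enzyme with substrate and 100% = substrate without enzyme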
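Assay system: Purified human Csn5 enzyme expressed in HEK293T cells | Amount: Enzyme 0.24 nM | Measured by: Fluorescence polarization readout | Medium: Tris/NaCl/DTT buffer, pH 7.5 | Compound dosing: One concentration, 12.5 µM, 0.25% DMSO | Times: 90 min incubation of compound, enzyme and substrate at room temperature | Control set: no-enzyme wells high, enzyme-with-substrate wells low | Read-out: % inhibition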
TPT1 inh confirm: Candida albicans TPT1 inhibitors, confirmation, biochemical, fluorescence polarization, triplicate. shares compounds with TPT1 inhibitor. hit rate 74% among 2,400. recombinant caTPT1, RNase T1 coupled. inhibition, % at 5 µM;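 active = inhibition above the primary screen limit, the mean inhibition of all tested compounds plus 3 SD, cut at about 25% in these data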
RNase T1 counter: RNase T1 inhibitors, counter-screen for TPT1 inhibitor project, biochemical, fluorescence polarization | RNase T1 cleavage, 1536-well | inhibition, % at 5 µM | shares compounds with TPT1 inhibitor | AID 2153, 2009 | hit rate 83% among 2,400;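 active = inhibition above the solvent-only control well mean plus 3 SD, limit set per screening run, cut at about 23% in these data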;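 also: plate controls were DMSO wells with enzyme for no effect and wells without RNase T1 for full effect; inhibitors block cleavage so intact labeled substrate keeps polarization high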
Target sequence (P00651 whole entry, looked up): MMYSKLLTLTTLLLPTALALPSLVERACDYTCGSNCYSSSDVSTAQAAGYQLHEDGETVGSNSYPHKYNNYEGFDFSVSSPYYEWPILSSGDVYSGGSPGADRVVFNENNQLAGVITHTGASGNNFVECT
HNF4A confirm: change in HNF4A binding to DNA, retest, confirmation, biochemical, fluorescence polarization, FITC-DNA; shares compounds with HNF4A DNA FP; 1 h; hit rate 99% among 210; activity change, % at 12.5 µM; call rule not given here
An asterisk follows results filed as active. This is a sample that favours compounds with a hit; in the whole collection about 1.4% have one here.

O=S1(=O)N[C@@H](Cc2ccccc2)COc2cccc(N3CCSCC3)c21 was read as HNF4A DNA FP -1 and CSN inh -4.
`COc1cccc(-c2cccc(-c3nc(C(=O)NCCCN4CCOCC4)cc4c3[C@H](CCO)N(S(=O)C(C)(C)C)C4)c2)c1` (stereo partly drawn) gave HNF4A DNA FP -1 and CSN inh 2.
CN(C(=O)COC(=O)c1ccc([N+](=O)[O-])cc1N)c1ccccc1 was read as HNF4A DNA FP 43*, IDE cell inh 4, TPT1 inhibitor 84*, IDE cell activ -5, CSN inh 42*, TPT1 inh confirm 75*, RNase T1 counter 82* and HNF4A confirm 92*.
CCOC(=O)C[C@@H](C#N)NC(=O)[C@@H]1CCCN1C(=O)[C@@H](NC(=O)c1ccc(N)c(Cl)c1)C(C)(C)C was read as HNF4A DNA FP 2 and CSN inh -4.
CCN1C(=O)CS/C1=C(\C#N)S(=O)(=O)c1ccccc1 was read as HNF4A DNA FP 40*, IDE cell inh 4, TPT1 inhibitor 104*, IDE cell activ -8, CSN inh -1, TPT1 inh confirm 80*, RNase T1 counter 90* and HNF4A confirm 43*.
`CC1(Oc2ccccc2-c2ccno2)CCN(Cc2csc3ccccc23)C1` (stereo not drawn) gave HNF4A DNA FP -7 and CSN inh 0.
CSc1nnc(C)c(/C=C/Nc2ccc(Cl)cc2)n1 was read as HNF4A DNA FP 59*, IDE cell inh 3, TPT1 inhibitor 154*, IDE cell activ -3, CSN inh -1, TPT1 inh confirm 121*, RNase T1 counter 117* and HNF4A confirm 55*.
CCOC(=O)c1c(NC(=O)C2COc3ccccc3O2)sc2c1CCN(Cc1ccccc1)C2 (stereo not drawn) was read as HNF4A DNA FP -4, IDE cell inh -2, TPT1 inhibitor 3, IDE cell activ 5 and CSN inh -9.
Screening COc1cc(/C=C2\N=C3CCCCCN3C2=O)ccc1O returned HNF4A DNA FP 47*, IDE cell inh 4, TPT1 inhibitor 50*, IDE cell activ -11, CSN inh 57*, TPT1 inh confirm 69*, RNase T1 counter 73* and HNF4A confirm 76*.
Screening OCC[C@H]1C[C@H](O)[C@@H](O)[C@@]2(CCc3ccccc3O2)O1 returned HNF4A DNA FP 3, IDE cell inh 7, TPT1 inhibitor -5, IDE cell activ 2 and CSN inh -5.
C=CCNC(=O)CSc1nc2cc(C(=O)OCC)ccc2n1CC was read as HNF4A DNA FP -1, IDE cell inh 3, TPT1 inhibitor -1, IDE cell activ -1 and CSN inh -1.
For Cc1ccc(-n2nc3c(N4CCC(C(=O)N5CCC(C(N)=O)CC5)CC4)nnc(C)c3c2C)cc1 the results were HNF4A DNA FP 49*, IDE cell inh 4, TPT1 inhibitor 35*, IDE cell activ 0, CSN inh 30, TPT1 inh confirm 40*, RNase T1 counter 48* and HNF4A confirm 48*.
Screening CN1C(=O)/C(=C\C=C2/CCCN2C)N(C)C1=S returned HNF4A DNA FP 62*, IDE cell inh 0, TPT1 inhibitor 60*, IDE cell activ -6, CSN inh -1, TPT1 inh confirm 88*, RNase T1 counter 102* and HNF4A confirm 93*.
Cc1csc(Nc2ccc(C(=O)O)cc2)n1 was read as HNF4A DNA FP -3, IDE cell inh -4, TPT1 inhibitor 14, IDE cell activ 10 and CSN inh 4.
For CN(C)c1ccc(-c2sc(Nc3ccccc3)n[n+]2-c2ccc(F)cc2)cc1 the results were HNF4A DNA FP 69*, IDE cell inh 2, TPT1 inhibitor 35*, IDE cell activ -1, CSN inh 7, TPT1 inh confirm 93*, RNase T1 counter 98* and HNF4A confirm 80*.
For Nc1nnc(SCc2nc3scc(-c4ccccc4)c3c(=O)[nH]2)s1 the results were HNF4A DNA FP 45*, IDE cell inh -1, TPT1 inhibitor 36*, IDE cell activ -6, CSN inh 13, TPT1 inh confirm 41*, RNase T1 counter 54* and HNF4A confirm 56*.
Screening CCc1cc2c(=O)[nH]c(Cc3ccccc3)nc2s1 returned HNF4A DNA FP 1, IDE cell inh 0, TPT1 inhibitor -1, IDE cell activ 3 and CSN inh 9.
Screening Cc1c(OC(C)C(=O)NCc2ccccn2)ccc2c3c(c(=O)oc12)CCC3 (stereo not drawn) returned HNF4A DNA FP -2, IDE cell inh 2, TPT1 inhibitor -2, IDE cell activ 5 and CSN inh 2.
Screening COC(=O)[C@H]1[C@H]2C[C@@H]3c4[nH]c5cc(OC)ccc5c4CCN3C[C@H]2C[C@@H](OC(=O)c2ccc(N)cc2)[C@@H]1OC returned HNF4A DNA FP 43*, IDE cell inh 1, TPT1 inhibitor 62*, IDE cell activ 4, CSN inh 12, TPT1 inh confirm 86*, RNase T1 counter 91* and HNF4A confirm 65*.
N#CCC(=O)Nc1ccc(C(=O)NCC(c2ccco2)N2CCCCC2)cc1 (stereo not drawn) was read as HNF4A DNA FP 67*, IDE cell inh 2, TPT1 inhibitor 48*, IDE cell activ -1, CSN inh 42*, TPT1 inh confirm 56*, RNase T1 counter 66* and HNF4A confirm 44*.
Cc1sc2nc(CSc3nnnn3-c3ccc(Cl)cc3)[nH]c(=O)c2c1C was read as HNF4A DNA FP 38*, IDE cell inh -4, TPT1 inhibitor 31*, IDE cell activ 4, CSN inh 34, TPT1 inh confirm 40*, RNase T1 counter 49* and HNF4A confirm 33*.
COc1ccc(CC(=O)Nc2ccccc2C(F)(F)F)cc1S(=O)(=O)N1CCOCC1 was read as HNF4A DNA FP 4 and CSN inh 1.
